Data: the RNAGym collection of RNA variant scans (doi:10.1126/science.aae0568)
Fewer inactive variants are shown than the library holds.

B1: tRNA (parent)
chain: GUUCCGUUGGCGUAAUGGUAACGCGUCUCCCUCCUAAGGAGAAGACUGCGGGUUCGAGUCCCGUACGGAACG

Variants of: B1
Assay: yeast fitness relative to wild type (ratio to wild type); higher = fitter; tRNA-Arg(CCU), competitive growth, 37 C, YPD
Outline: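 Variants of the tRNA-Arg(CCU) gene were chemically synthesised with a 3% per-site mutation rate across 69 sites and placed at the native genomic locus in Saccharomyces cerevisiae. Six parallel replicates of the pooled strains were competed in YPD at 37°C for 24 hours, and gene amplicons from the start and end populations were read by 100-nucleotide paired-end sequencing. Darwinian fitness relative to wild type was derived from changes in genotype frequencies. Genotypes required ≥ 100 starting reads, and estimates < 0.5 were set to 0.5.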

Going from GUUCGGUCGGAGUAAUGGUAACGCGCCUCCCUCCCAAGGAGAAGACUGCCGAUUCGAGUCCCGUACGGAACG [C5G U8C C11A U26C U35C G50C G52A] to GUUCGGUCGGCGUAAUGGUAACGCGUGUCCCUGCAAAGGAGAAGACUGCGGGUUCGAGUCCCGUACGGAACG [C5G U8C C27G C33G U35A], the yeast fitness falls from 0.634 to at most 0.5.

Going from GUUCGGUCGGCGUAAUGCUAACGCGUCUCCCUCCUAAGGAGAAGACUGCGGGUUCGAGUCUCGUCCGGAACG [C5G U8C G18C C61U A65C] to GUUCGGUGGGCGUAAUGGUAACGCGUCUCCCUCCUAAGGAGACGACUACGGGUUCGAGUCCCGUACGGAACG [C5G U8G A43C G48A], the yeast fitness rises from at most 0.5 to 0.547.

First: GUUCGGUGGGGGUAAUGGUAACGCGUCUCCCUCCUAAGGAGAAGACUGCGGGUUCGAGUCCCGUACGGAACG [C5G U8G C11G]
Second: GUUCGGUUGGCGAAAUGGUAACGCGUCUCCCUCCUAAGGAGAAGACUGCGGGUUCGAGUCCCGUGCGGAACG [C5G U13A A65G]
The yeast fitness of the first is lower: 0.509 for the first, 0.603 for the second.

First: GUUCGGUUGGCGAAAUGGUAAGGCGUCUGCCUCCUAAGGUGAAGACUGCGGGUUCGAGUCCCGUACGGAACG [C5G U13A C22G C29G A40U]
Second: GUUCGGUUGGCGAAAUGGUAAGGCGUCUGCCUCCUAAGGUGAAGACUGCGGGUCCGAGUCCCGUACGGAACG [C5G U13A C22G C29G A40U U54C]
The yeast fitness of the first is higher: 0.556 for the first, at most 0.5 for the second.

First: GUUCGGUUGGCGAAAUGGUAAGGCGUCUCCCUCCUAAGGAGAAGACUGCGGGUUCGAGACCCGUACGGAACG [C5G U13A C22G U59A]
Second: GUUCGGUUGGCGAAAUGGUAACGCGUCUCUCUCCUAAGGAGAAGACUGCGGGUUCGAGUCCCGUACGGAACG [C5G U13A C30U]
The yeast fitness of the first is lower: at most 0.5 for the first, 0.56 for the second.

GUUCGGUUGGCGCAAUGGUACCGCGUCUCCCUCCUAAGGAGAAGACUGCGGGUUCGAGUCCCGUACGGACCG [C5G U13C A21C A70C] and GUUCGGUUGGCGCAAUGGUACCGCGUCUCCCUCCUAAGGAGAAGACUGCGGGUUCGAGUCCCGUACGUAACG [C5G U13C A21C G68U] cannot be ordered by yeast fitness: at most 0.5 for the first, at most 0.5 for the second.

First: GUUCGGUUGGCGCAAUGGUAAGGCGUCUCCCUACUAAGGAGAAGACUGCGGGUUCGAGUCCCGUACGGAACG [C5G U13C C22G C33A]
Second: GUUCGGUUGGCGCAAUGGUAACGUGUCUCCCUCCUAAGGAGAAGACUGCGGGUUCGAGUCCCGUACGGAACG [C5G U13C C24U]
The yeast fitness of the first is higher: 0.635 for the first, at most 0.5 for the second.

Going from GUUCGGUUGGCGCAAUGGUAACGCGUCUCCCUCCUAAGGAGAAGACUGCGGGUUCGAGUCCUGUACGGAACG [C5G U13C C62U] to GUUCGGUUGGCGCAAUGGUAACGCGUCUCCCUCCUAAGGAGAAGACUGCGGGUUCGACUCCCGUACGGAACG [C5G U13C G58C], the yeast fitness rises from 0.602 to 0.74.

Compared with GUUCGGUUGGCGCAAUGGUAACGCGUCUCCCUCCCAAGGAGAAGACUGCGGGUUCGAGUCCCGUACGGAACG [C5G U13C U35C], GUUCGGUUGGCGGAAUGGUAACGCGUCUCCCUCCUAAGGAGAAGACUGCGGGUUCGAGUCCCGUACGGAACG [C5G U13G] is higher in yeast fitness: at most 0.5 for the first, 0.703 for the second.

GUUCGGUUGGCGGUAUGGUAACGCGUCUCCCUCCUAAGGAGAAGACUCCGGGUUCGAGUCCCGUACGGAACG [C5G U13G A14U G48C] and GUUCGGUUGGCGGAAUGGUUACGCGUCUCCCUCCUAAGGAGAAGACUGCGGGUUCGAGUCCCGUACGGAACG [C5G U13G A20U] cannot be ordered by yeast fitness: at most 0.5 for the first, at most 0.5 for the second.

Compared with GUUCGGUUGGCGGAAUGGUUACGCGUCUCCCUCCUAGGGAGAAGACUGCGGGUUCGAGUCCCGUACGGAACG [C5G U13G A20U A37G], GUUCGGUUGGCGGAAUGGUAAGGCGUCUGCCUCCUAAGGUGAAGACUGCGGGUCCGAGUCGCGUACGGAACG [C5G U13G C22G C29G A40U U54C C61G] is higher in yeast fitness: 0.514 for the first, 0.567 for the second.

Going from GUUCGGUUGGCGUAAAGGUAACGCGUCUCCCUCCUAAGGAGAAGACUGCGGGUUCGAGUCCCGUACGGAACG [C5G U16A] to GUUCGGUUGGCGUAAAGGUAACGCGUCUCCCUCCUAAGGAGAGGACUGCGGGUUCGAGUCCCUUACGGAACG [C5G U16A A43G G63U], the yeast fitness falls from 0.959 to 0.524.

GUUCGGUUGGCGUAAAGGUAACGCGUCUCCCUCCUAAGGAGAAGACUGCGGGUUCGAGUCCCGUACGGUACG [C5G U16A A69U] and GUUCGGUUGGCGUAAAGGUAACGCGUGUCCCUCCUAAGGAGCAGACUGCGGGUUCGAGUCCCGUCCGGAACG [C5G U16A C27G A42C A65C] cannot be ordered by yeast fitness: at most 0.5 for the first, at most 0.5 for the second.

First: GUUCGGUUGGCGUAAAGGUAACGCGUCUUCCUCCUAAGGUGAAGACUGCGGGUUCGAGUCCCGUACGGAACG [C5G U16A C29U A40U]
Second: GUUCGGUUGGCGUAAAGGUAACGCGUCUUCCUCCUAAGGUGAAGACUGCGGGUUCGAGUCCCGUCCGGAACG [C5G U16A C29U A40U A65C]
The yeast fitness of the first is higher: 0.523 for the first, at most 0.5 for the second.

GUUCGGUUGGCGUAAAGGUAACGCGUCUUCCUCCUAAGGUGAAGACUGCGGAUUCGAGUCCCGUCCGGAACG [C5G U16A C29U A40U G52A A65C] and GUUCGGUUGGCGUAAAGGUAACGCGUCUCCGUCCUAAGGAGAAGACUGCGGGUUCGAGUCCCGUAGGGAACG [C5G U16A C31G C66G] cannot be ordered by yeast fitness: at most 0.5 for the first, at most 0.5 for the second.

First: GUUCGGUUGGCGUAAAGGUAACGCGUCUCCCUACUAAGGAGACGACUGCGGGUUCGAGUCCCGUACGGAACG [C5G U16A C33A A43C]
Second: GUUCGGUUGGCGUAAAGGUAACGCGUCUCCCUACUAAGGAGACGACUGCAGGUUCGUGUGCCGUACGGAACG [C5G U16A C33A A43C G50A A57U C60G]
The yeast fitness of the first is lower: at most 0.5 for the first, 0.523 for the second.

GUUCGGUUGGCGUAAAGGUAACGCGUCUCCCUCCUAAGAAGAAGACUGCGGGUUCGAGUCCCGUACGGAACG [C5G U16A G39A] and GUUCGGUUGGCGUAACGGUGACGCGUCUCCCUCCUAAGGAGAAGACUGCGGGUUCGAGUCCCGUACGGAACG [C5G U16C A20G] cannot be ordered by yeast fitness: at most 0.5 for the first, at most 0.5 for the second.

GUUCGGUUGGCGUAACGGUAACGUGUCUCCCUCCUAAGGAGAAGACUGCGGGUUCGAGUCCCGUACGGAACG [C5G U16C C24U] and GUUCGGUUGGCGUAACGGUAACGCGUCUCCCUCCUAAGCAGAAGACUGCGGGUUCGUGUCCCGUACGGAACG [C5G U16C G39C A57U] cannot be ordered by yeast fitness: at most 0.5 for the first, at most 0.5 for the second.

For GUUCGGUUGGCGUAAUGGAAACGCGUCUCCCUCCUAAGGAGAAGCCUGCGGGUUCGAGUCCCGUACGGAACG [C5G U19A A45C], the yeast fitness was 0.779.
